From ChEMBL document CHEMBL1671853, “Decrease of atazanavir and lopinavir plasma concentrations in a boosted double human immunodeficiency virus protease inhibitor salvage regimen” (Antimicrob Agents Chemother, 2008)
Blank lines part the entries; values can stand above or below the compound they belong to.

Tests used:
[1] = Half life in HIV-1 infected patient at 300 mg, po qd coadministered with 100 mg of ritonavir, po qd and NRTI; assay type: ADME, organism-based; conditions: human, in vivo
How it was run: (§1)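 Retrospective steady-state TDM data from HIV-1-infected adults (n = 17 per group, matched for sex, age, ethnicity and body weight), taken after at least 2 weeks on therapy. Plasma sampled before dosing and at 1, 2, 4, 6, 9, 12 and 24 h, with food of approximately 2,500 kJ (21% fat). Drug levels measured by validated LC-MS/MS; parameters from noncompartmental analysis; geometric means (90% CI).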

[2] = Cmax in HIV-1 infected patient at 300 mg, po qd coadministered with 100 mg of ritonavir, po qd and NRTI; assay type: ADME, organism-based; parameters: dose 300 mg, route oral; conditions: human, in vivo; how it was run: as §1
[3] = Half life in HIV-1 infected patient at 300 mg, po qd coadministered with 400 mg, po bid and 100 mg, po bid of Lopinavir and ritonavir respectively; assay type: ADME, organism-based; conditions: human, in vivo; how it was run: as §1
[4] = Apparent oral clearance in HIV-1 infected patient at 300 mg, po qd coadministered with 400 mg, po bid and 100 mg, po bid of Lopinavir and ritonavir respectively; assay type: ADME, organism-based; conditions: human, in vivo; how it was run: as §1
[5] = Oral clearance in HIV-1 infected patient at 300 mg, po qd coadministered with 100 mg of ritonavir, po qd and NRTI; assay type: ADME, organism-based; conditions: human, in vivo; how it was run: as §1
[6] = AUC in HIV-1 infected patient at 300 mg, po qd coadministered with 400 mg, po bid and 100 mg, po bid of Lopinavir and ritonavir respectively; assay type: ADME, organism-based; conditions: human, plasma; how it was run: as §1
[7] = AUC in HIV-1 infected patient at 300 mg, po qd coadministered with 100 mg of ritonavir, po qd and NRTI; assay type: ADME, organism-based; conditions: human, plasma; how it was run: as §1
[8] = Cmax in HIV-1 infected patient at 300 mg, po qd coadministered with 400 mg, po bid and 100 mg, po bid of Lopinavir and ritonavir respectively; assay type: ADME, organism-based; parameters: dose 300 mg, route oral; conditions: human, in vivo; how it was run: as §1
[9] = AUC in HIV-1 infected patient at 400 mg, po bid coadministered with 100 mg, po bid of ritonavir and NRTI; assay type: ADME, organism-based; conditions: human, plasma
How it was run: (§2)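 HIV-1-infected adults on LPV-RTV gel capsules plus NRTI (n = 17, matched pairs) at steady state after at least 2 weeks of therapy, under a standardized routine TDM protocol with food of approximately 2,500 kJ (21% fat). Plasma sampled predose and at 1, 2, 4, 6, 9 and 12 h. Concentrations by validated LC-MS/MS; noncompartmental parameters given as geometric means (90% CI).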

[10] = AUC in HIV-1 infected patient at 400 mg, po bid coadministered with 100 mg, po bid of ritonavir and 300 mg, po qd of atazanavir; assay type: ADME, organism-based; conditions: human, plasma; how it was run: as §1
[11] = Half life in HIV-1 infected patient at 400 mg, po bid coadministered with 100 mg, po bid of ritonavir and 300 mg, po qd of atazanavir; assay type: ADME, organism-based; conditions: human, in vivo; how it was run: as §1
[12] = Cmax in HIV-1 infected patient at 400 mg, po bid coadministered with 100 mg, po bid of ritonavir and 300 mg, po qd of atazanavir; assay type: ADME, organism-based; parameters: dose 400 mg, route oral; conditions: human, in vivo; how it was run: as §1
[13] = Half life in HIV-1 infected patient at 400 mg, po bid coadministered with 100 mg, po bid of ritonavir and NRTI; assay type: ADME, organism-based; conditions: human, in vivo; how it was run: as §2
[14] = Apparent oral clearance in HIV-1 infected patient at 400 mg, po bid coadministered with 100 mg, po bid of ritonavir and 300 mg, po qd of atazanavir; assay type: ADME, organism-based; conditions: human, in vivo; how it was run: as §1
[15] = Apparent oral clearance in HIV-1 infected patient at 400 mg, po bid coadministered with 100 mg, po bid of ritonavir with NRTI; assay type: ADME, organism-based; conditions: human, in vivo; how it was run: as §2
[16] = Cmax in HIV-1 infected patient at 400 mg, po bid coadministered with 100 mg, po bid of ritonavir and NRTI; assay type: ADME, organism-based; parameters: dose 400 mg, route oral; conditions: human, in vivo; how it was run: as §2
[17] = AUC in HIV-1 infected patient at 100 mg, po bid coadministered with 400 mg, po bid of Lopinavir and 300 mg, po qd of atazanavir; assay type: ADME, organism-based; conditions: human, plasma; how it was run: as §1
[18] = Cmax in HIV-1 infected patient at 100 mg, po bid coadministered with 400 mg, po bid of Lopinavir and NRTI; assay type: ADME, organism-based; parameters: dose 100 mg, route oral; conditions: human, in vivo; how it was run: as §2
[19] = AUC in HIV-1 infected patient at 100 mg, po bid coadministered with 400 mg, po bid of Lopinavir and NRTI; assay type: ADME, organism-based; conditions: human, plasma; how it was run: as §2
[20] = Half life in HIV-1 infected patient at 100 mg, po bid coadministered with 300 mg, po qd of atazanavir and NRTI; conditions: human, in vivo
[21] = test system: Homo sapiens; assay: Apparent oral clearance in HIV-1 infected patient at 100 mg, po qd coadministered with 300 mg, po qd of atazanavir and NRTI; conditions: in vivo
[22] = AUC in HIV-1 infected patient at 100 mg, po qd coadministered with 300 mg, po qd of atazanavir and NRTI; conditions: human, plasma
[23] = test system: Homo sapiens; assay: Apparent oral clearance in HIV-1 infected patient at 100 mg, po bid coadministered with 400 mg, po bid of Lopinavir and NRTI; assay type: ADME, organism-based; conditions: in vivo; how it was run: as §2
[24] = Half life in HIV-1 infected patient at 100 mg, po bid coadministered with 400 mg, po bid of Lopinavir and NRTI; conditions: human, in vivo
[25] = Cmax in HIV-1 infected patient at 100 mg, po qd coadministered with 300 mg, po qd of atazanavir and NRTI; conditions: human, in vivo
[26] = Cmax in HIV-1 infected patient at 100 mg, po bid coadministered with 400 mg, po bid of Lopinavir and 300 mg, po qd of atazanavir; assay type: ADME, organism-based; parameters: dose 100 mg, route oral; conditions: human, in vivo; how it was run: as §1

half-life [1]: 7.21 h
Cmax [2]: 2740 ng/mL
half-life [3]: 7.79 h
CL/F [4]: 185 mL/min
CL/F [5]: 154 mL/min
AUC [6]: 26400 ng·h/mL
AUC [7]: 30300 ng·h/mL
Cmax [8]: 2260 ng/mL
Structure (SMILES): COC(=O)N[C@H](C(=O)N[C@@H](Cc1ccccc1)[C@@H](O)CN(Cc1ccc(-c2ccccn2)cc1)NC(=O)[C@@H](NC(=O)OC)C(C)(C)C)C(C)(C)C [ATAZANAVIR]

AUC [9]: 59700 ng·h/mL
AUC [10]: 48500 ng·h/mL
half-life [11]: 6.56 h
Cmax [12]: 5250 ng/mL
half-life [13]: 8.21 h
CL/F [14]: 133 mL/min
CL/F [15]: 99 mL/min
Cmax [16]: 6850 ng/mL
Structure (SMILES): Cc1cccc(C)c1OCC(=O)N[C@@H](Cc1ccccc1)[C@@H](O)C[C@H](Cc1ccccc1)NC(=O)[C@H](C(C)C)N1CCCNC1=O [LOPINAVIR]

AUC [17]: 3290 ng·h/mL
Cmax [18]: 525 ng/mL
AUC [19]: 3580 ng·h/mL
half-life [20]: 4.58 h
CL/F [21]: 199 mL/min
AUC [22]: 7770 ng·h/mL
CL/F [23]: 440 mL/min
half-life [24]: 4.03 h
Cmax [25]: 869 ng/mL
Cmax [26]: 468 ng/mL
Structure (SMILES): CC(C)c1nc(CN(C)C(=O)N[C@H](C(=O)N[C@@H](Cc2ccccc2)C[C@H](O)[C@H](Cc2ccccc2)NC(=O)OCc2cncs2)C(C)C)cs1 [RITONAVIR]
